According to ChEMBL document CHEMBL4325922, “Restoring Let-7 microRNA Biogenesis Using a Small-Molecule Inhibitor of the Protein-RNA Interaction” (ACS Med Chem Lett, 2018):
Activity calls are given as the source filed them. No cut-off for these calls is given here.

Assays:
[1] = molecular target: T1, Protein lin-28 homolog A/B (Homo sapiens) (UniProt Q6ZN17+Q9H9Z2); assay: Inhibition of Lin28a/Lin28b in human paclitaxel-resistant JAR cells assessed as reduction in MDR1 expression at 40 uM measured after 30 hrs by Western blot analysis
T1 sequence (Q6ZN17 whole entry, looked up, one chain of several): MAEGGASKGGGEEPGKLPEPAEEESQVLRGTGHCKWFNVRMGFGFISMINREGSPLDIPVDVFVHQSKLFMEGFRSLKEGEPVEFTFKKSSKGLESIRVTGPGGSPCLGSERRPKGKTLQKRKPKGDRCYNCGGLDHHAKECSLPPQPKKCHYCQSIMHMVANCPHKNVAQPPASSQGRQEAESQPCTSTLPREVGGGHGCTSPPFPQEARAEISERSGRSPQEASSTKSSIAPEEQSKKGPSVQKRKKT

[2] = molecular target: T1, Protein lin-28 homolog A/B (Homo sapiens); assay: Inhibition of Lin28a/Lin28b in human paclitaxel-resistant JAR cells assessed as reduction in IMP1 expression at 40 uM measured after 24 hrs by Western blot analysis
[3] = molecular target: T1, Protein lin-28 homolog A/B (Homo sapiens); assay: Inhibition of Lin28a/Lin28b in human paclitaxel-resistant JAR cells assessed as potentiation of paclitaxel induced cytotoxicity at 40 uM pretreated for 30 hrs followed by paclitaxel addition and measured after 72 hrs by WTS assay
Procedure, shortened: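 Paclitaxel-resistant JAR persister cells, enriched by cytotoxic paclitaxel exposure and regrowth without drug. Cells pretreated 30 h with compound, then given paclitaxel for 72 h without compound; WST viability used to derive the paclitaxel IC50.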

[4] = molecular target: T1, Protein lin-28 homolog A/B (Homo sapiens); assay: Inhibition of Lin28a/Lin28b in human JAR cells assessed as reduction in Lin28a expression at 5 to 10 uM after 24 hrs by Western blot analysis; assay type: cell-based
Procedure, shortened: (§1)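 Endogenous let-7 target proteins (HMGA2, IMP1, Ras, Lin28a) detected by Western blot in JAR or PA-1 cells after 24 h compound treatment.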

[5] = molecular target: T1, Protein lin-28 homolog A/B (Homo sapiens); assay: Inhibition of Lin28a/Lin28b in human JAR cells assessed as increase in mature let-7a level at 5 to 10 uM after 20 hrs by TRIzol dye based qRT-PCR analysis; assay type: cell-based
Procedure, shortened: (§2)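 JAR cells (express Lin28a and Lin28b) exposed to compound for 20 h; miRNA levels quantified with U6 snRNA as endogenous control; three or more biological replicates, standard deviation, paired two-tailed t test.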

[6] = molecular target: T1, Protein lin-28 homolog A/B (Homo sapiens); assay: Inhibition of Lin28a/Lin28b in human JAR cells assessed as reduction in IMP1 expression at 5 to 10 uM after 24 hrs by Western blot analysis; assay type: cell-based
Procedure, shortened: as §1

[7] = molecular target: T1, Protein lin-28 homolog A/B (Homo sapiens); assay: Inhibition of Lin28a/Lin28b in human JAR cells assessed as reduction in HMGA2 expression at 5 to 10 uM after 24 hrs by Western blot analysis; assay type: cell-based
Procedure, shortened: as §1

[8] = molecular target: T1, Protein lin-28 homolog A/B (Homo sapiens); assay: Inhibition of Lin28a/Lin28b in human JAR cells assessed as reduction in Ras expression at 5 to 10 uM after 24 hrs by Western blot analysis; assay type: cell-based
Procedure, shortened: as §1

[9] = molecular target: T1, Protein lin-28 homolog A/B (Homo sapiens); assay: Inhibition of Lin28a/Lin28b in human JAR cells assessed as increase in mature let-7g level at 5 to 10 uM after 20 hrs by TRIzol dye based qRT-PCR analysis; assay type: cell-based
Procedure, shortened: as §2

[10] = molecular target: T2, Protein lin-28 homolog A (Homo sapiens) (UniProt Q9H9Z2); assay: Inhibition of Cy5-preE-let-7g binding to recombinant human N-terminal His6-tagged Lin28a expressed in Escherichia coli Rosetta2 (DE3) pLysS at 15 uM measured after 30 to 60 mins by electrophoretic mobility shift assay relative to control
T2 sequence (whole entry): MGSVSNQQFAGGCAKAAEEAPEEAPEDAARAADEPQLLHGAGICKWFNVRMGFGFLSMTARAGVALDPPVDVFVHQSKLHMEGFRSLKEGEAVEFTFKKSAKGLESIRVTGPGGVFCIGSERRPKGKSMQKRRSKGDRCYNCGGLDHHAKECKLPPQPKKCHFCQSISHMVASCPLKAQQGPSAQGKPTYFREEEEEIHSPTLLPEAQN

Protein lin-28 homolog A = molecular target: T3, Protein lin-28 homolog A (Homo sapiens, UniProt Q9H9Z2); assay: Inhibition of Cy5-preE-let-7g binding to recombinant human N-terminal His6-tagged Lin28a expressed in Escherichia coli Rosetta2 (DE3) pLysS measured after 30 to 60 mins by electrophoretic mobility shift assay
T3 sequence (Q9H9Z2 whole entry): T2 sequence (whole entry)

SMILES: CC1(C)Oc2cc(N3CCN(C(=O)OCc4ccccc4)CC3)c([N+](=O)[O-])cc2-c2c1cnn2-c1ccc(C(=O)O)cc1
- inhibition [1]: Active
- inhibition [2]: Active
- inhibition [3]: Active

SMILES: COc1cccc(Nc2[nH]c3c(Cl)ccc(Cl)c3c(=O)c2C(N)=O)c1
- inhibition [4]: inactive
- Activity [5]: Active
- inhibition [6]: inactive
- inhibition [7]: inactive
- inhibition [8]: inactive
- Activity [9]: Active
- inhibition [10]: 14%

SMILES: NC(=O)c1c(Nc2ccc(F)cc2)[nH]c2c(Cl)ccc(Cl)c2c1=O
- inhibition [10]: 40%

SMILES: NC(=O)c1c(Nc2ccc(Cl)cc2Cl)[nH]c2c(Cl)c(Cl)ccc2c1=O
- IC50 (Protein lin-28 homolog A): 11 µM
